Screening data deposited in PubChem by several laboratories.
GRK2 aptamer HTS = inhibitors of human GRK2 displacing RNA aptamer | P25098 | bead flow cytometry, FAM-aptamer displacement from GRK2 | inhibition of aptamer binding, % at 10 µM | 0.59% of 330,000 active;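 active means inhibition of aptamer binding above 40%, roughly 3 SD of noise, on plates passing a quality check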;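 further: median bead fluorescence of bound FAM aptamer so fluorescent compounds give negative values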
STEP inh = blocks human striatal-enriched tyrosine phosphatase. P54829. recombinant STEP, OMFP fluorogenic substrate, fluorescence. inhibition, % at 20 µM. 0.25% of 360,000 active;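 active means inhibition at 20 µM, scaled per plate between control wells, above about 37%, limit read from the data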;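 further: 0% = DMSO with enzyme and substrate and 100% = substrate only without enzyme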
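Also added – OMFP at 25 µM · Test system – STEP tyrosine phosphatase · Technique – FITC-channel fluorescence of OMFP product · Schedule – 20 min at room temperature, dark · Evaluation – control-normalized % inhibition with plate pattern correction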
Scp1 inh = blocks human Scp-1 phosphatase activity. 0.88% of 340,000 active. Recombinant Scp1, phosphopeptide, malachite green phosphate absorbance. inhibition, % at 20 µM;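 active means inhibition above about 50% at 20 µM, limit read from the data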;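 further: plate controls were DMSO wells with enzyme for no effect and wells lacking enzyme for full effect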
Target sequence (Q9GZU7 76-261 limits assumed): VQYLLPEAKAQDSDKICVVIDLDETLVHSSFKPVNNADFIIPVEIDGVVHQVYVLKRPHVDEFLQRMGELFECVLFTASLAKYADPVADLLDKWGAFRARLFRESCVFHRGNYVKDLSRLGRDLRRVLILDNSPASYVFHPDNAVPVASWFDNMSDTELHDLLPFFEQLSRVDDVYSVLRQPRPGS
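Assay system: SCP-1 catalytic fragment, aa 76-261 | Buffer or medium: Tris acetate buffer pH 5.5 with MgCl2 and Tween-20 | Compound: One concentration, 20 µM, with 1.0% DMSO | Also added: Phospho 17-mer peptide substrate | Signal: Absorbance at 630 nm | Incubation: 45 min enzyme reaction at room temperature | Measure: % inhibition of SCP-1 phosphate liberation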
SUMO1 PPI mod = modulators of human SUMO1-mediated protein-protein interactions; P63165; SUMO1 binding to a labelled peptide, TR-FRET, 1 h; inhibition, % at 20 µM; 0.33% of 360,000 active; in the data active means inhibition above about 37%
Target sequence (P63165 whole entry, looked up): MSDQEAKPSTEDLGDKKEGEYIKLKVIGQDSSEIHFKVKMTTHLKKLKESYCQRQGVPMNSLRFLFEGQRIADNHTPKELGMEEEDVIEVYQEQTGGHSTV
DNMT1 inh = blocks human DNA methyltransferase DNMT1; 0.83% of 360,000 active; P26358; AID 588458; inhibition (reported as % activation of signal), % at 10 µM; DNMT1 molecular beacon, Hinp1I cleavage, fluorescence; in the data active means inhibition above about 50%
LMPTP inh = blocks human LMPTP phosphatase | P24666 | recombinant LMPTP-A, OMFP fluorogenic substrate, fluorescence intensity | AID 651560 | inhibition, % at 20 µM | 0.22% of 360,000 active;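 active means compounds that cut the enzyme signal by at least half of the control window in the single-dose screen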;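 further: plate controls were DMSO wells with enzyme plus substrate for no effect and substrate without enzyme for full effect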
Target sequence (P24666 whole entry, looked up): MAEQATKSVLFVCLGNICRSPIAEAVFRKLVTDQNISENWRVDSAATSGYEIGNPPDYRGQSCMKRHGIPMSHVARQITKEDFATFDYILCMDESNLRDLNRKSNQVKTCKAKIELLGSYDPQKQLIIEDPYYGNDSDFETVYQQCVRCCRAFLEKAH
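Material: LMPTP-A; amount: 0.625 nM enzyme; doses: single 20 µM dose; times: reaction 50 min, room temperature, dark; technique: fluorescence intensity of OMFP turnover product; benchmarks: no-enzyme and uninhibited controls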
An asterisk follows results filed as active; i = inactive; nt = not tested or not shown; + = active, no number. Rows were chosen to be rich in hits. Some 2.2% of all compounds tested hit in one or more screens of this group.

SMILES	GRK2 aptamer HTS	STEP inh	Scp1 inh	SUMO1 PPI mod	DNMT1 inh	LMPTP inh
N#CC(C#N)=Cc1ccc(-c2ccc(S(=O)(=O)N=C(N)N)cc2)o1	100*	-3	-4	-4	13	1
Cc1nnc(C)c2c(C)n(-c3ccc4ncccc4c3)c(C)c12	4	3	1	-1	-7	54*
CN(Cc1ccccc1)S(=O)(=O)c1ccc(Cl)c(C(=O)N2CCOCC2)c1	nt	2	nt	6	4	-2
Cc1cc2cc(CNC(=O)c3cc4ccccc4o3)ccc2n1C	87*	nt	nt	nt	nt	nt
O=[N+]([O-])c1ccc(O)c(/C=N/Nc2ncnc3c2cnn3-c2ccccc2)c1	0	10	11	19	-21	50*
Cc1ccc(S(=O)(=O)N(C)C)cc1NC(=O)Nc1ccccc1	0	1	-13	-1	3	0
CCOCCCNC(=O)C(NC(=O)c1ccccc1O)c1ccc(C)cc1 (stereo unspecified)	0	2	5	2	1	1
CC1=NN(c2ccc(Cl)c(C(=O)O)c2)C(=O)/C1=C\c1ccc(-c2ccc(C(=O)O)cc2)o1	nt	21	81*	14	28	1
O=C(CCCN1C(=O)c2cccc3cccc(c23)C1=O)Nc1nccs1	0	4	-5	50*	0	-1
CCOc1ccc(Cl)cc1-c1cc(C(=O)Nc2ccc(Br)cc2)[nH]n1	nt	-2	nt	5	0	2
CN(C)CCCN(C(=O)c1ccc([N+](=O)[O-])s1)c1nc2cc3c(cc2s1)OCCO3	71*	-4	-5	-58	-4	-5
CCOc1cc(NC(=O)C2CC2)c(OCC)cc1NC(=O)c1cccc(F)c1	1	-1	-8	-1	7	0
CCOC(=O)C1=C(COc2ccccc2)NC(=O)NC1c1ccc(Cl)cc1 (stereo unspecified)	1	-3	50	69*	4	-1
CCN1CCc2c(sc(N)c2C#N)C1	63*	3	-9	-4	-10	2
CC(OC(=O)/C(C#N)=C/c1ccc(N(C)C)cc1)C(=O)NCc1ccco1 (stereo unspecified)	2	-2	nt	-6	61*	2
COc1cc2c(cc1OC)/C(=C/C(=O)c1ccc(OC)c([N+](=O)[O-])c1)NCC2	0	3	-6	42*	-12	2
COc1ccc(-c2cccc(C3CC=CC4C3C(=O)N(Cc3ccccc3)C4c3ccc(C(F)(F)F)cc3)c2)cc1 (stereo unspecified)	0	2	-6	0	8	2
Cc1nc(S/C(=C\c2ccc(-c3ccc(C(=O)O)c(Cl)c3)o2)C(=O)O)n[nH]1	nt	26	83*	57*	91*	10
c1ccc(COc2ccc(-c3cc4nc(NCCN5CCOCC5)ccn4n3)cc2)cc1	nt	2	nt	-2	-25	-5
CCCCN(C(=O)COc1ccc(F)cc1)c1c(N)n(CC(C)C)c(=O)[nH]c1=O	nt	-2	nt	1	5	-2
COc1ccc(O)c(/C=N/NC(=O)c2ccc(OCc3cccc(Br)c3)cc2)c1	9	33	96*	1	52*	13
Cc1cc2oc3ccc(NCCCN4CCOCC4)cc3c(=O)c2cc1C	0	4	-11	-29	-2	1
COc1ccccc1NS(=O)(=O)c1cc(NC(=O)C(C)(C)C)ccc1N1CCOCC1	1	0	-6	2	0	1
N=C1/C(=C\c2ccc(-c3cccc(C(=O)O)c3)o2)C(=O)N=C2SC=C(c3ccccc3)N12	2	23	72*	89*	90*	80*
c1coc(CSSCc2ccco2)c1	3	16	22	14	101*	19
SMILES	GRK2 aptamer HTS	STEP inh	Scp1 inh	SUMO1 PPI mod	DNMT1 inh	LMPTP inh
CC(OC(=O)c1ccccn1)C(=O)Nc1ccc2c(c1)OCCO2 (stereo unspecified)	0	1	-1	4	2	-1
O=C1c2ccccc2C(=O)c2c(O)c(O)cc(O)c21	0	24	76*	36	79*	66*
C[C@@H]1C=CC(=O)O[C@@H]1c1ccc(Cl)cc1	nt	nt	4	nt	nt	nt
O=C(N/N=C/c1cc(Br)cc([N+](=O)[O-])c1O)c1ccc(NC(=O)c2ccc(F)cc2)cc1	1	98*	89*	6	-12	61*
O=C(Nc1ccc2ccccc2c1)C(c1ccccc1)n1c(=O)c(-c2cc3ccccc3[nH]2)nc2ccccc21 (stereo unspecified)	nt	nt	nt	0	nt	5
CC1(C)CC(NC(=O)Cc2ccccc2)CC(C)(C)N1	0	0	1	2	0	1
O=c1oc2cc(O)ccc2c2oc3cc(O)ccc3c12	4	0	21	48*	-1	21
COC(=O)c1cccc(-n2sc3ccccc3c2=O)c1	3	2	95*	-2	5	-2
CC(=O)OC[C@@H]1CN(Cc2ccccc2)C[C@H](n2cnc3c(N4CCOCC4)ncnc32)O1	nt	5	nt	0	7	-1
Cc1c2ccncc2cc2c1[nH]c1ccccc12	nt	3	-8	-20	30	55*
CC(C)(COC(=O)c1ccccc1)N1CC2CCC(C1)O2	nt	-3	5	2	0	0
COc1ccc([C@H]2C[C@@H](O)[C@H](n3cc(-c4ccc(F)cc4)nn3)CN2C(=O)C2CCCCC2)cc1	nt	-1	nt	-2	3	0
C=CCN1C(=O)/C(=C2/Sc3ccc(OC)cc3N2C)SC1=NCc1ccccc1	2	1	-3	-13	4	0
Cc1ccc(CNc2ccc(O)cc2)cc1	nt	8	-7	68*	-6	18
CC1(C(=O)NCc2ccccc2)CN(S(C)(=O)=O)CC(=O)N1Cc1cccc(C(F)(F)F)c1 (stereo unspecified)	nt	nt	nt	-2	nt	-1
CC(C)C(=O)N1CCC1(C)C(=O)NCc1ccc(C(C)(C)C)cc1 (stereo unspecified)	nt	2	nt	0	-2	1
Cc1ccc(-n2nc3c(N4CCC(C(=O)NCc5ccc(C)o5)CC4)nnc(C)c3c2C)cc1	0	0	3	33	-7	65*
Cc1ccc([C@@]2(OC(=O)c3ccccc3)C(=O)N(C(=O)OC(C)(C)C)c3ccccc32)cc1	nt	nt	nt	-4	nt	3
